Test results taken from ChEMBL document CHEMBL3351702, “Design, synthesis and characterization of fluoro substituted novel pyrazolylpyrazolines scaffold and their pharmacological screening” (Eur J Med Chem, 2014).
Values after ≈ are worked out from the molar mass of the structure shown.

Experiments:
Clostridium tetani = assay: Antimicrobial activity against Clostridium tetani MTCC 449 assessed as absence of visible growth after 24 to 48 hrs by broth micro dilution method; type: functional
Bacillus subtilis = assay: Antimicrobial activity against Bacillus subtilis MTCC 441 assessed as absence of visible growth after 24 to 48 hrs by broth micro dilution method; type: functional
Vibrio cholerae = assay: Antimicrobial activity against Vibrio cholerae MTCC 3906 assessed as absence of visible growth after 24 to 48 hrs by broth micro dilution method; type: functional
Salmonella typhi = assay: Antimicrobial activity against Salmonella typhi MTCC 98 assessed as absence of visible growth after 24 to 48 hrs by broth micro dilution method; type: functional, Salmonella enterica subsp. enterica serovar Typhi; conditions: Salmonella enterica
Escherichia coli = assay: Antimicrobial activity against Escherichia coli MTCC 443 assessed as absence of visible growth after 24 to 48 hrs by broth micro dilution method; type: functional
Streptococcus pneumoniae = assay: Antimicrobial activity against Streptococcus pneumoniae MTCC 1936 assessed as absence of visible growth after 24 to 48 hrs by broth micro dilution method; type: functional
[1] = system: Mycobacterium tuberculosis; assay: Antituberculosis activity against Mycobacterium tuberculosis H37Rv assessed as inhibition of colony formation at 250 ug/ml after 4 weeks of incubation; type: functional; conditions: 672 h
Plasmodium falciparum = assay: Antimalarial activity against chloroquine ane quinine-sensitive ring stage of Plasmodium falciparum assessed as inhibition of parasite growth after 48 hrs; type: functional, organism-based
Procedure, shortened: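 P. falciparum field strain from a Surat hospital, cultured by a modified Trager–Jensen method and synchronized with 5% D-sorbitol at ring stage. Rings at 1–2% parasitaemia and 2.5% haematocrit in hypoxanthine-free RPMI-1640 with 10% human plasma. Exposed to 7 concentrations, diluted from DMSO stocks, for one 48 h cycle at 37 °C. Growth inhibition % measured; IC50 by interpolation; duplicate runs, mean reported.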

Aspergillus fumigatus = assay: Antimicrobial activity against Aspergillus fumigatus MTCC 3008 assessed as absence of visible growth after 24 to 48 hrs by broth micro dilution method; type: functional
Procedure, shortened: (§1)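 Fungal broth microdilution following NCCLS, in Sabouraud dextrose broth, with compounds diluted from DMSO and inoculum adjusted to 10⁸ CFU/mL by turbidity. Growth read at 24 and 48 h. MIC is the highest dilution preventing turbidity after spot subculture. Griseofulvin and nystatin were the references.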

Candida albicans = assay: Antimicrobial activity against Candida albicans MTCC 227 assessed as absence of visible growth after 24 to 48 hrs by broth micro dilution method; type: functional; procedure, shortened: as §1

| Compound | MIC (Clostridium tetani) [µg/mL] | MIC (Bacillus subtilis) [µg/mL] | MIC (Vibrio cholerae) [µg/mL] | MIC (Salmonella typhi) [µg/mL] | MIC (Escherichia coli) [µg/mL] | MIC (Streptococcus pneumoniae) [µg/mL] | inhibition at 250 µg/mL [1] [%] | IC50 (Plasmodium falciparum) [µg/mL] | MIC (Aspergillus fumigatus) [µg/mL] | MIC (Candida albicans) [µg/mL] |
| --- | --- | --- | --- | --- | --- | --- | --- | --- | --- | --- |
| CCn1cc(C(=O)O)c(=O)c2cc(F)c(N3CCNCC3)cc21 [NORFLOXACIN] | 50 (≈ 157 µM) | 100 (≈ 313 µM) | 10 (≈ 31.3 µM) | 10 (≈ 31.3 µM) | 10 (≈ 31.3 µM) | 10 (≈ 31.3 µM) | – | – | – | – |
| COc1ccc(N2N=C(c3ccc(F)cc3)CC2c2c(C)nn(-c3ccccc3)c2Oc2cccc(C(F)(F)F)c2)cc1 (stereo not drawn) | 200 (≈ 341 µM) | 100 (≈ 170 µM) | 250 (≈ 426 µM) | 100 (≈ 170 µM) | 100 (≈ 170 µM) | 200 (≈ 341 µM) | 52 | 0.3 (≈ 0.511 µM) | 500 (≈ 852 µM) | 250 (≈ 426 µM) |
| Cc1nn(-c2ccccc2)c(Oc2ccc(F)cc2)c1C1CC(c2ccc(F)cc2)=NN1c1ccc(F)cc1 (stereo not drawn) | 250 (≈ 477 µM) | 500 (≈ 953 µM) | 200 (≈ 381 µM) | 250 (≈ 477 µM) | 500 (≈ 953 µM) | 100 (≈ 191 µM) | 40 | 0.022 (≈ 0.0419 µM) | > 1000 | 200 (≈ 381 µM) |
| Cc1nn(-c2ccccc2)c(Oc2cccc(C(F)(F)F)c2)c1C1CC(c2ccc(F)cc2)=NN1c1ccc(Br)cc1 (stereo not drawn) | 250 (≈ 393 µM) | 250 (≈ 393 µM) | 250 (≈ 393 µM) | 200 (≈ 315 µM) | 250 (≈ 393 µM) | 500 (≈ 787 µM) | 91 | 1.46 (≈ 2.3 µM) | 500 (≈ 787 µM) | 1000 (≈ 1570 µM) |
| C=C[C@H]1CN2CC[C@H]1C[C@H]2[C@H](O)c1ccnc2ccc(OC)cc12 [QUININE] | – | – | – | – | – | – | – | 0.268 (≈ 0.826 µM) | – | – |
| Cc1nn(-c2ccccc2)c(Oc2ccccc2F)c1C1CC(c2ccc(F)cc2)=NN1c1ccc(F)cc1 (stereo not drawn) | 250 (≈ 477 µM) | 500 (≈ 953 µM) | 250 (≈ 477 µM) | 250 (≈ 477 µM) | 200 (≈ 381 µM) | 250 (≈ 477 µM) | 10 | 0.025 (≈ 0.0477 µM) | 100 (≈ 191 µM) | 1000 (≈ 1910 µM) |
| COc1ccc(N2N=C(c3ccc(F)cc3)CC2c2c(C)nn(-c3ccccc3)c2Oc2ccc(F)cc2)cc1 (stereo not drawn) | 200 (≈ 373 µM) | 62.5 (≈ 116 µM) | 100 (≈ 186 µM) | 500 (≈ 932 µM) | 500 (≈ 932 µM) | 125 (≈ 233 µM) | 74 | 0.25 (≈ 0.466 µM) | 250 (≈ 466 µM) | 500 (≈ 932 µM) |
| O=C(N[C@H](CO)[C@H](O)c1ccc([N+](=O)[O-])cc1)C(Cl)Cl [CHLORAMPHENICOL] | 50 (≈ 155 µM) | 50 (≈ 155 µM) | 50 (≈ 155 µM) | 50 (≈ 155 µM) | 50 (≈ 155 µM) | 50 (≈ 155 µM) | – | – | – | – |
| Cc1nn(-c2ccccc2)c(Oc2cccc(F)c2)c1C1CC(c2ccc(F)cc2)=NN1c1ccc(Br)cc1 (stereo not drawn) | 250 (≈ 427 µM) | 250 (≈ 427 µM) | 125 (≈ 214 µM) | 200 (≈ 342 µM) | 500 (≈ 854 µM) | 500 (≈ 854 µM) | 56 | 0.06 (≈ 0.102 µM) | > 1000 | 250 (≈ 427 µM) |
| NYSTATIN | – | – | – | – | – | – | – | – | 100 | 100 |
| CO[C@H]1/C=C/O[C@@]2(C)Oc3c(C)c(O)c4c(O)c(c(/C=N/N5CCN(C)CC5)c(O)c4c3C2=O)NC(=O)/C(C)=C\C=C\[C@H](C)[C@H](O)[C@@H](C)[C@@H](O)[C@@H](C)[C@H](OC(C)=O)[C@@H]1C [RIFAMPIN] | – | – | – | – | – | – | 98 | – | – | – |
| O=C(O)c1cn(C2CC2)c2cc(N3CCNCC3)c(F)cc2c1=O [CIPROFLOXACIN] | – | – | 25 (≈ 75.4 µM) | 25 (≈ 75.4 µM) | 25 (≈ 75.4 µM) | 25 (≈ 75.4 µM) | – | – | – | – |
| Cc1nn(-c2ccccc2)c(Oc2ccccc2F)c1C1CC(c2ccc(F)cc2)=NN1c1ccc(Br)cc1 (stereo not drawn) | 500 (≈ 854 µM) | 200 (≈ 342 µM) | 500 (≈ 854 µM) | 200 (≈ 342 µM) | 100 (≈ 171 µM) | 250 (≈ 427 µM) | 94 | 0.088 (≈ 0.15 µM) | 1000 (≈ 1710 µM) | 250 (≈ 427 µM) |
| COc1ccc(N2N=C(c3ccc(F)cc3)CC2c2c(C)nn(-c3ccccc3)c2Oc2ccccc2F)cc1 (stereo not drawn) | 500 (≈ 932 µM) | 100 (≈ 186 µM) | 500 (≈ 932 µM) | 500 (≈ 932 µM) | 500 (≈ 932 µM) | 500 (≈ 932 µM) | 22 | 0.65 (≈ 1.21 µM) | 250 (≈ 466 µM) | 500 (≈ 932 µM) |
| COc1ccc(N2N=C(c3ccc(F)cc3)CC2c2c(C)nn(-c3ccccc3)c2Oc2cccc(F)c2)cc1 (stereo not drawn) | 200 (≈ 373 µM) | 200 (≈ 373 µM) | 200 (≈ 373 µM) | 500 (≈ 932 µM) | 500 (≈ 932 µM) | 100 (≈ 186 µM) | 56 | 0.57 (≈ 1.06 µM) | > 1000 | 1000 (≈ 1860 µM) |
| CC1(C)S[C@@H]2[C@H](NC(=O)[C@H](N)c3ccccc3)C(=O)N2[C@H]1C(=O)O [AMPICILLIN] | 250 (≈ 715 µM) | 250 (≈ 715 µM) | 100 (≈ 286 µM) | 100 (≈ 286 µM) | 100 (≈ 286 µM) | 100 (≈ 286 µM) | – | – | – | – |
| Cc1nn(-c2ccccc2)c(Oc2ccc(F)cc2)c1C1CC(c2ccc(F)cc2)=NN1c1ccc(Br)cc1 (stereo not drawn) | 125 (≈ 214 µM) | 500 (≈ 854 µM) | 500 (≈ 854 µM) | 200 (≈ 342 µM) | 200 (≈ 342 µM) | 500 (≈ 854 µM) | 96 | 0.025 (≈ 0.0427 µM) | > 1000 | 500 (≈ 854 µM) |
| COC1=CC(=O)C[C@@H](C)[C@]12Oc1c(Cl)c(OC)cc(OC)c1C2=O [GRISEOFULVIN] | – | – | – | – | – | – | – | – | 100 (≈ 283 µM) | 500 (≈ 1420 µM) |
